Test results as given in ChEMBL document CHEMBL1157084, “Exploring the structural requirements for inhibition of the ubiquitin E3 ligase breast cancer associated protein 2 (BCA2) as a treatment for breast cancer” (J Med Chem, 2010).
Activity calls are given as the source filed them. The rule behind the calls is not given here.

Assays:
MCF7 [1] = assay: Antiproliferative activity against human MCF7 cells expressing BCA2 and estrogen receptor after 72 hrs by MTT assay; format: functional, cell-based; conditions: MCF7, 72 h
Summary of the method: (§1)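 Each compound run in triplicate; actives repeated in three independent experiments, IC50 read from growth curves as mean ± SD. Cells in RPMI 1640 + 10% heat-inactivated FBS (MDA-MB-231/ER also with 1 mg/mL G418; MCF10A in MEGM), 37 °C, 5% CO2, exponential phase.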

MDA-MB-231 [2] = assay: Antiproliferative activity against human MDA-MB-231 cells expressing BCA2 and ERalpha after 72 hrs by MTT assay; format: functional, cell-based; conditions: MDA-MB-231, 72 h; summary of the method: as §1
T47D = assay: Antiproliferative activity against human T47D cells expressing BCA2 and estrogen receptor after 72 hrs by MTT assay; format: functional, cell-based; summary of the method: as §1
[3] = Antiproliferative activity against human MCF10A cells after 72 hrs by MTT assay; format: cell-based; conditions: MCF-10A; summary of the method: as §1
Homo sapiens [4] = species: Homo sapiens; assay: Inhibition of wild type human recombinant His-BCA2 autoubiquitination expressed in Escherichia coli at 50 uM after 30 mins by Western blotting in presence of human recombinant E2 UbcH5b
Summary of the method: (§2)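 10 ng E. coli-expressed His-BCA2 preincubated 30 min at room temperature with compound (final 5 or 50 μM, DMSO stocks). Then added ATP, 1 μg ubiquitin, 20 ng rabbit E1 and 20 ng UbcH5b in Tris HCl pH 8.0 with DTT and MgCl2. Reaction 1 h at 30 °C, then SDS-PAGE on 4–20% gel and immunoblot with anti-ubiquitin antibody.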

Homo sapiens [5] = species: Homo sapiens; assay: Inhibition of wild type human recombinant His-BCA2 autoubiquitination expressed in Escherichia coli at 5 uM after 30 mins by Western blotting in presence of human recombinant E2 UbcH5b; summary of the method: as §2
[6] = target: E3 ubiquitin-protein ligase Mdm2 (Homo sapiens) (UniProt Q00987); assay: Inhibition of recombinant RING-E3 ligase Mdm2 autoubiquitination at 5 to 50 uM after 30 mins by Western blotting in presence of human recombinant E2 UbcH5b
[7] = target: T1, Aldehyde dehydrogenase 1A1 (Homo sapiens) (UniProt P00352); assay: Inhibition of ALDH1 in human K562 cells at 15 uM after 45 mins by flow cytometry based method relative to bodipy-aminoacetaldehyde; format: cell-based
T1 sequence (whole entry): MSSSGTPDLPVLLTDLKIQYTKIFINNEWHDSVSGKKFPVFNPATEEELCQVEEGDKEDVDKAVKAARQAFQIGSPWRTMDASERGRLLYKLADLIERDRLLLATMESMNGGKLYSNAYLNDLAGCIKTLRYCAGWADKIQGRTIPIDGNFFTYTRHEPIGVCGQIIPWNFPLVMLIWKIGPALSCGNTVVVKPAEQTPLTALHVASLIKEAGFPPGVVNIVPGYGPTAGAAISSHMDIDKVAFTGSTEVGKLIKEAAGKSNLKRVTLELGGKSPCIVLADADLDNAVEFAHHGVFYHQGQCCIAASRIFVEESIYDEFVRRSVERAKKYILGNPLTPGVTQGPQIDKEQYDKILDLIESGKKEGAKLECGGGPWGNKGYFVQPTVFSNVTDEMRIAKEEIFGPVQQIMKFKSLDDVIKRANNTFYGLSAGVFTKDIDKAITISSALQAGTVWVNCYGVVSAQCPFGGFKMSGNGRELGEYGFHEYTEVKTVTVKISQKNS

MDA-MB-231 [8] = assay: Antiproliferative activity against BCA2 and ER deficient human MDA-MB-231 cells after 72 hrs by MTT assay; format: functional, cell-based; conditions: MDA-MB-231, 72 h; summary of the method: as §1
K562 = assay: Percentage of ALDH+ cells in human K562 cells at 15 uM after 45 mins by flow cytometry based method; conditions: K562, 0.75 h
MCF7 [9] = assay: Antiproliferative activity against human MCF7 cells expressing BCA2 and estrogen receptor at IC50 concentration after 5 days by MTT assay in presence of 75 uM to 600 nM zinc chloride; format: functional, cell-based
Summary of the method: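 MCF-7 cells (BCA2+, ER+) grown in RPMI 1640 with 10% heat-inactivated FBS, 37 °C, 5% CO2, used in exponential growth. Drug given with zinc chloride across 600 nM–75 μM for 5 days, then MTT read-out. Vehicle-treated cells without ZnCl2 or drug set as 100% growth.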

MCF7 [10] = assay: Reduction of BCA2 protein expression in human MCF7 cells at IC100 after 16 hrs by Western blotting; format: functional, cell-based
MCF7 [11] = assay: Reduction of BCA2 protein expression in human MCF7 cells at IC100 after 16 hrs by Western blotting in presence of cyclohexamide; format: functional, cell-based
MCF7 [12] = assay: Reduction of BCA2 protein expression in human MCF7 cells at IC100 after 16 hrs by Western blotting in presence of cyclohexamide and MG132; format: functional, cell-based
MCF7 [13] = assay: Reduction of BCA2 protein expression in human MCF7 cells at IC100 after 16 hrs by Western blotting in presence of MG132; format: functional, cell-based

Chain of E3 ubiquitin-protein ligase Mdm2 (Homo sapiens) (Q00987 whole entry, looked up): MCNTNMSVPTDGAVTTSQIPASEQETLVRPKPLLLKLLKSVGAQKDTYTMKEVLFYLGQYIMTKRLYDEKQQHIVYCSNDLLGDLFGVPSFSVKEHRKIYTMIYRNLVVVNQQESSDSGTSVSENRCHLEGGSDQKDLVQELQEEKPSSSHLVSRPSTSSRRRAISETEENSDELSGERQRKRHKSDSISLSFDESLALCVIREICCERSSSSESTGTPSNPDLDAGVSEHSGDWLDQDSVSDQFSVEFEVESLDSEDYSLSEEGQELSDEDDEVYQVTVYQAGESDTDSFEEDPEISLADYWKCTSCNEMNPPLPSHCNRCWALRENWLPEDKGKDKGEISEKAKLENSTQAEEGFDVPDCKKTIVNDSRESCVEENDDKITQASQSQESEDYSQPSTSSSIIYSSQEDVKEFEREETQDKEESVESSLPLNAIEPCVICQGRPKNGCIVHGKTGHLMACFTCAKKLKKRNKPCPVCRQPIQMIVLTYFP

Structure (SMILES) | IC50 (MCF7 [1]) | IC50 (MDA-MB-231 [2]) | IC50 (T47D) | IC50 (MDA-MB-231 [8]) | IC50 [3] | Activity (Homo sapiens [4]) | Activity (Homo sapiens [5]) | Activity [6] | inhibition [7] | ALDH+ cells (%) at 15 µM (K562) | Activity (MCF7 [9]) | Activity (MCF7 [10]) | Activity (MCF7 [11]) | Activity (MCF7 [12]) | Activity (MCF7 [13])
CCN(CC)C(=S)SSCCO | 0.5 µM | 2.75 µM | 0.3 µM |  | > 10 µM | Active | inactive | inactive | 8.6% |  |  |  |  |  | 
CCCCSSC(=S)N1CCCCC1 | 0.65 µM | 0.39 µM | 0.35 µM | 8 µM | > 10 µM |  |  |  |  |  |  |  |  |  | 
S=C(SSC1CCCCC1)N1CCCCC1 | 0.6 µM | 2.3 µM | 0.25 µM | 6.7 µM | > 10 µM |  |  |  |  |  |  |  |  |  | 
S=C(SSC1CCCCC1)N1CCCC1 | 1.4 µM | 0.25 µM | 1.35 µM | 4.7 µM | > 10 µM |  |  |  |  |  |  |  |  |  | 
Cc1cc(C)n2c1C=C1C=CC(CCC(=O)NCC=O)=[N+]1[B-]2(F)F |  |  |  |  |  |  |  |  | 0% | 40.4% |  |  |  |  | 
CCN(CC)C(=S)SSc1ccc(C(=O)O)cc1 | 0.5 µM | 0.55 µM | 0.15 µM | 6.3 µM | > 10 µM |  |  |  |  |  |  |  |  |  | 
CCC(C)SSC(=S)N(CC)CC (stereo unspecified) | 0.45 µM | 2.1 µM | 0.2 µM | 6 µM | > 10 µM |  |  |  |  |  |  |  |  |  | 
S=C(SSC(=S)N1CCCCC1)N1CCCCC1 [BIS(PIPERIDINYLTHIOCARBONYL)DISULFIDE] | 0.03 µM | 0.59 µM | 0.27 µM | > 10 µM | > 10 µM | Active | inactive | inactive | 79.5% | 8.3% | inactive | Active | Active | Active | Active
S=C(SSC(=S)N1CCCC1)N1CCCC1 [BIS(PYRROLIDINYLTHIOCARBONYL)DISULFIDE] | 0.38 µM | 0.25 µM | 0.28 µM | > 10 µM | > 10 µM | Active | inactive | inactive | 3.4% | 39% |  |  |  |  | 
CCCCCCSSC(=S)N(CC)CC [DIETHYLCARBAMO(DITHIOPEROXO)THIOATE] | 0.43 µM | 0.35 µM | 0.23 µM | > 10 µM | > 10 µM | Active | inactive | inactive | 9.8% | 36.5% | inactive | Active | Active | Active | Active
C1CN(SSN2CCOCC2)CCO1 [DITHIODIMORPHOLINE] | > 10 µM | > 10 µM | > 10 µM | > 10 µM | > 10 µM |  |  |  |  |  |  |  |  |  | 

Now from value to molecule, other results behind:

IC50 (MCF7 [1]) | IC50 (MDA-MB-231 [2]) | IC50 (T47D) | IC50 (MDA-MB-231 [8]) | Structure (SMILES) | IC50 [3] | Activity (Homo sapiens [4]) | Activity (Homo sapiens [5]) | Activity [6] | inhibition [7] | ALDH+ cells (%) at 15 µM (K562) | Activity (MCF7 [9]) | Activity (MCF7 [10]) | Activity (MCF7 [11]) | Activity (MCF7 [12]) | Activity (MCF7 [13])
0.35 µM | 0.29 µM | 0.33 µM | 3 µM | CN1CCN(C(=S)SSC(=S)N2CCN(C)CC2)CC1 | > 10 µM |  |  |  |  |  |  |  |  |  | 
0.1 µM | 0.32 µM | 0.17 µM | > 10 µM | CCN(CC)C(=S)SSC(=S)N(CC)CC | 10 µM | Active | inactive | inactive | 57.3% | 17.3% | inactive |  |  |  | 
0.4 µM | 0.3 µM | 0.15 µM | 7.4 µM | CCCCSSC(=S)N(CC)CC [BUTYL DIETHYLCARBAMO(DITHIOPEROXO)THIOATE] | > 10 µM |  |  |  |  |  |  |  |  |  | 
0.3 µM | 0.28 µM | 0.18 µM | 0.96 µM | CCN(CC)C(=S)SSC1CCCCC1 [CYCLOHEXYL DIETHYLCARBAMO(DITHIOPEROXO)THIOATE] | > 10 µM |  |  |  |  |  |  |  |  |  | 
0.39 µM | 0.25 µM | 0.23 µM | 0.96 µM | CCN(CC)C(=S)SSC(C)C [ISOPROPYL DIETHYLCARBAMO(DITHIOPEROXO)THIOATE] | > 10 µM |  |  |  |  |  |  |  |  |  | 
